# Laboratory results: PubChem BioAssay AID624380 (The Scripps Research Institute Molecular Screening Center, 2012)
# About 120 (5.2%) of roughly 2,300 compounds were called active. A selection follows. A number with no mark means an inactive call.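 The calls were made as follows: active = mean activation above the mean of DMSO-only wells plus 3 SD (cut at about 0.5% in these data); inactive = the rest.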
# Target: Mu-type opioid receptor (Homo sapiens) (UniProt P35372)
# Assay: OPRM1 agonists via beta-arrestin recruitment, confirmation, counter-screen for mouse HTR2A agonist project, cell-based, luminescence, single concentration (AID 624380)
# Details: U2OS OPRM1 beta-arrestin PathHunter, at 9.3 µM, stronger effect = higher value, DMSO 0%, DAMGO 9.3 µM 100%
# Summary of the method: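 System: U2OS OPRM1 beta-arrestin beta-gal complementation cell line | Quantity: 1000 cells per well | Reagent: DAMGO reference agonist, 9.3 µM | Doses: Single-point 9.3 µM, 0.93% DMSO | Schedule: 3 h compound treatment, 37 °C, 1 h room-temperature reagent step | Signal: Chemiluminescence from reconstituted beta-galactosidase after detection reagent addition | Replication: Three wells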
# Sequence of Mu-type opioid receptor (Homo sapiens) (P35372 whole entry, looked up): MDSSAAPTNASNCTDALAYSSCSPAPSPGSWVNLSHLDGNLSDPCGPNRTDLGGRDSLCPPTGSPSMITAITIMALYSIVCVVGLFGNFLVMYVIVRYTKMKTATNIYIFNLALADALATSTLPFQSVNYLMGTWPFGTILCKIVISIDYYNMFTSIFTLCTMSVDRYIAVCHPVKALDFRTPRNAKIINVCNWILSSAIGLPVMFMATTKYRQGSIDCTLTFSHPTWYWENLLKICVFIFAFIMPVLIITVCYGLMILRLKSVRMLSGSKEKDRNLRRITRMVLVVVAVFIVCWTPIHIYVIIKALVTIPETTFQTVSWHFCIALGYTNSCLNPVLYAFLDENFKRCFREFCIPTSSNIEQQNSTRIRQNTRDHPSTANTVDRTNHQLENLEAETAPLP
row,SMILES,activation
1,Cc1ccc(NC(=O)CSc2nnc(COc3ccccc3C)o2)cc1,-0.2%
2,Cc1cccc(CN2CCN(C3CN(Cc4ccccc4)S(=O)(=O)C3)CC2)c1 (stereo not drawn),-0.55%
3,CC1(Cc2cccc(C#N)c2)C(=O)Nc2ccc(-c3cccc(C(F)(F)F)c3)cc21 (stereo not drawn),-0.07%
4,C=CCn1c(=NC(=O)c2cccs2)sc2cc(NC(C)=O)ccc21,0.46%
5,CSc1nsc(SCC(=O)Nc2cc(C(=O)O)ccc2C)n1,-0.51%
6,N#Cc1c(NC(=O)CCCl)sc2c1CCCCC2,-0.23%
7,CNCC(O)c1ccc(O)c(O)c1 (stereo not drawn),-0.22%
8,O=S(=O)(c1ccc(OCC(O)CN2CCN(c3ccccc3Cl)CC2)cc1)N1CCOCC1 (stereo not drawn),-0.67%
9,O=C(Cc1ccsc1)N1CCN(S(=O)(=O)c2cc(C(F)(F)F)cc(C(F)(F)F)c2)CC1,-0.45%
10,Cc1cccc(CN2CCN(C3CN(Cc4cn(Cc5cc(C)cc(C)c5)nn4)S(=O)(=O)C3)CC2)c1 (stereo not drawn),-0.64%
11,NNc1cccc(C=Cc2ccccc2)cc1=O,0.48%
12,CC(C)c1cc(C(=O)O)on1,-0.13%
13,CCCCn1c(N)c(N(CC(C)C)C(=O)CSc2ccc([N+](=O)[O-])cc2)c(=O)[nH]c1=O,-0.28%
14,Cc1cc([N+](=O)[O-])ccc1NC1CCCC1,0.02%
15,O=C(c1ccco1)N1CCN(CCOc2ccccc2)CC1,-0.48%
16,CS(=O)(=O)c1ccc2nc(NC(=O)C3CCCCC3)sc2c1,-0.72%
17,COC(=O)c1cc(N2CCNCC2)nc2ccccc12,-0.87%
18,CCOCCCNC(=O)Cc1cc(=O)[nH]c(=O)[nH]1,-0.49%
19,O=C(Nc1cc(=O)[nH]c2ncnn12)c1ccccc1Cl,-0.64%
20,CC(=O)c1ccc(OCC(=O)N(C)C2CCS(=O)(=O)C2)cc1 (stereo not drawn),-0.71%
21,CN(C)[C@@H]1C(=O)C(C(N)=O)=C(O)[C@@]2(O)C(=O)C3=C(O)c4c(O)ccc(Cl)c4[C@@H](O)[C@H]3C[C@@H]12,-0.63%
22,CCCN(CCc1ccccc1)C1CCc2c(O)cccc2C1 (stereo not drawn),0.3%
23,COc1ccc2[nH]cc(CCN3C(=O)c4ccc(C(=O)O)cc4C3=O)c2c1,-0.57%
24,CCn1cc(C(=O)OCC(=O)Nc2cccc(C)c2)c(=O)c2ccc(C)nc21,-0.4%

row,SMILES,activation
1,C[C@@H]1ON(C)[C@H]2C[C@H]3c4cc(N5CCN(C)CC5)ccc4CCN3C(=O)[C@@H]12,-0.06%
2,O=C(Nc1ccc2c(c1)[C@@H]1C[C@@H](CC(=O)N3CCCCC3)O[C@@H](CO)[C@@H]1O2)NC1CCCCC1,-0.54%
3,O=C(Nc1cccc2cccnc12)c1ccc2sc([C@H]3C[C@H](O)[C@@H](CO)O3)nc2c1,0.15%
4,N/C(=N\S(=O)(=O)c1cc(C(F)(F)F)cc(C(F)(F)F)c1)c1cccs1,0.39%
5,Cc1c(C(=O)NCC2CC2)sc(=O)n1Cc1cccc(F)c1,-0.53%
6,OCC1(Cc2ccccc2)CCN(Cc2cc3ccccc3o2)CC1,0.94% (active)
7,CCOC(=O)c1cc(-c2ccccc2C)n(Cc2cc(C)no2)n1,-0.46%
8,CC(Nc1ccccc1)c1cccnc1 (stereo not drawn),-0.58%
9,Cn1c2c(c(=O)n(C)c1=O)C(c1ccc(O)cc1)Nc1ccccc1O2 (stereo not drawn),-0.51%
10,CCCCC(CC)CNC(=O)CCCCn1c(=O)[nH]c2ccsc2c1=O (stereo not drawn),-0.47%
11,N#CCSc1nn(-c2ccc(F)cc2)c(=S)s1,-0.5%
12,O=C(O)c1ccc(S(=O)(=O)N2CCC(Cc3ccccc3)CC2)cc1,-0.67%
13,COC(=O)Cn1nc(-c2ccccc2)c2cc(Cl)ccc21,-0.43%
14,FC(F)(F)COc1nc(N2CCCCC2)nc(N2CCNCC2)n1,-0.49%
15,O=C1CCc2cc(S(=O)(=O)N3CCC(C(=O)NCc4ccccc4Cl)CC3)ccc2N1,-0.62%
16,COc1ccc(C2c3[nH]c4ccccc4c3C[C@H]3C(=O)N(CC(C)C)CC(=O)N23)c(OC)c1 (stereo partly drawn),-0.31%
17,O=C(CNCc1cccs1)Nc1cc(S(=O)(=O)N2CCCC2)ccc1Cl,-0.34%
18,COc1ccc(CNC(=O)c2ccc(NS(=O)(=O)c3ccc4[nH]c(=O)[nH]c4c3)cc2)cc1OC,-0.74%
19,CCOC(=O)/C=c1\s/c(=C\c2ccccc2OC)c(=O)n1CC(=O)N1CCOCC1,-0.62%
20,Cc1ccccc1CSCC(=O)NC(=O)NC(C)(C)C,-0.45%
21,CC(=O)N1c2ccc(S(=O)(=O)N3CCC(C(=O)NC4CCCCC4C)CC3)cc2CC1C (stereo not drawn),-0.74%
22,COc1ccc(-c2nc3cc([N+](=O)[O-])ccc3o2)cc1OC,0.11%
23,Fc1ccc2[nH]c3c(N4CCSCC4)ncnc3c2c1,1.59% (active)
24,Nc1c(N(Cc2ccco2)C(=O)c2cccc(F)c2)c(=O)[nH]c(=O)n1Cc1ccccc1,-0.45%
